Screening results from PubChem.
STAT3 act: IL-6 driven STAT3 reporter potentiators, primary screen, U3A cells, luciferase, luminescence, MLSCN library | IL-6 STAT3-luciferase reporter; 100% = signal with IL-6 EC80 alone | activation (% of control), % at 5.6 µM | 0.91% of 190,000 active | AID 871, 2007;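 active means activation above the screen-wide mean of compound activation plus 3 SD, cut at about 130% in these data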;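 further: 0% = background luminescence of wells with medium and substrate only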
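Material: STAT3-luciferase reporter U3A cells; Probe or stimulus: IL-6 (33 ng/mL); Incubation: compound pre-incubation 1 h before IL-6, then 6 h stimulation at 37 °C; Technique: luminescence from STAT3-driven luciferase reporter; Evaluation: % activation versus median of IL-6-stimulated wells; Controls: IL-6-only high control.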
PERK inh: block of dimerizer-induced PERK translation repression, primary screen, PERK inhibitor project, CHO PERK-DD cells, SEAP luminescence, HTS. Eukaryotic translation initiation factor 2-alpha kinase 3 (Homo sapiens), Q9NZJ5. CHO PERK-DD fusion, SEAP luminescence translation reporter. inhibition, % at 5.6 µM. 0.17% of 220,000 active. AID 1416, 2008;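 active means inhibition above the mean inhibition of all tested compounds plus 3 SD, set separately per screening campaign, cut at about 2.9% in these data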;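 further: PERK kinase domain activated by AP20187 dimerizer at 100 nM; 0% = DMSO with dimerizer and 100% = rapamycin at 8.4 µM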
HSF1 inhib: HSF1 inhibitors in luciferase reporter cells, primary screen, cell-based, NIH3T3, luminescence | NIH3T3-HGL HSE-luciferase, MG132-induced, luminescence 8 h; active compounds read low | activity change, negative = inhibition, % at 7.5 µM (by protocol) | 0.77% of 300,000 active;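 active means more than half of replicate wells show activity change below -50%, luminescence cut by over half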;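 further: luciferase reports HSF-1 transcriptional activity via heat shock element; 0% = median of DMSO wells and -100% = zero luminescence signal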
Hsp70 act: Hsp70 transcriptional activators, primary screen, cell-based, HeLa, Hsp70 promoter luciferase, luminescence, 10 µM; 0.04% of 200,000 active; HeLa Hsp70 promoter luciferase reporter; scaled: vehicle 0, proteasome-inhibitor control 100%; AID 1203, 2008; activation, % at 10 µM;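 active means activation above the mean across all tested compounds plus 3 SD, cutoff set per campaign, cut at about 5.5% in these data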;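 further: 100% = MG132 at 30 µM as the positive control and 0% = DMSO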
AHR activator: AHR activators, primary screen, cell-based, luminescence, luciferase reporter, human; Aryl hydrocarbon receptor (Homo sapiens), P35869; AHR-responsive luciferase reporter cells; activation, % at 5 µM; 2.5% of 320,000 active; AID 2796, 2010; in the data active means activation above about 47%;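 further: 0% = vehicle wells and 100% = reference agonist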
PolyA inh: polyadenylation inhibitors in yeast reporter cells, primary screen, luminescence, S. cerevisiae. S. cerevisiae SKY197-pL101 polyadenylation reporter, beta-gal luminescence; efflux-impaired pdr1/pdr3 knockout yeast; score 100 = 6 SD above DMSO. activity score, % at 12 µM. 0.02% of 300,000 active;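 active means lowest replicate activity score at least 50, where 100 means six control SD above control mean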;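 further: yeast exposed to compound for 9 h at 30 °C; higher score means more reporter readthrough which indicates perturbed polyadenylation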
* hit, by the source's call; / = not tested or not shown. Most compounds without a hit are left out; they make up all but 3.6% or so of the library.

SMILES | STAT3 act | PERK inh | HSF1 inhib | Hsp70 act | AHR activator | PolyA inh
O=C(Nc1ccc(N2CCN(C(=O)c3ccco3)CC2)c(Cl)c1)c1cc2ccccc2o1 | 62 | -1 | -74* | 0 | -4 | -7
COc1ccc(NC2=Nc3ccccc3N3C2=Nc2c(c(C)nn2-c2ccc(C)cc2)C3c2cccnc2)cc1 (stereo unspecified) | 103 | -1 | -81* | 0 | 2 | /
C=CCNC(=S)NC(=O)c1oc2ccccc2c1C | 107 | 1 | 14 | 0 | 66* | 4
COc1nc(Cl)cn(-c2ccc(C)cc2)c1=O | 85 | 1 | 2 | 0 | 3 | -11
CCOC(=O)c1[nH]cc(-c2ccccc2)c1N1CCOCC1 | 108 | 0 | / | -1 | 49* | /
COC(=O)c1sc(NC(=O)COc2ccccc2)nc1C | 103 | 1 | 17 | 0 | 7 | -2
Cc1ccc(O)c(/C=N/NC(=O)CN2CCCC2)c1 | / | / | -85* | / | 5 | -15
Nc1nc(C(c2ccccc2)c2ccccc2)cs1 | / | / | -8 | / | 2 | -5
COC(=O)c1ccc2nc(NC(=O)C3CCCCC3)sc2c1 | 107 | 1 | -8 | 0 | 4 | -5
COc1cc(/C=C2\SC(=S)N(NC(=O)c3cccnc3)C2=O)ccc1O | / | -1 | -1 | / | 3 | 86*
CCOc1ccccc1CSc1nc2ccccc2[nH]1 | 93 | -1 | 12 | 0 | 54* | -10
Nc1nc(SCC(=O)NCc2ccc3c(c2)OCO3)n[nH]1 | 104 | 1 | -7 | 0 | 1 | 8
CCOC(=O)N1CCN(CC(=O)Nc2c(C(=O)OC)[nH]c3cc(C)ccc23)CC1 | 116 | 0 | -7 | 0 | 64* | -8
Cc1ccc(C(=O)Oc2oc(-c3ccccc3)nc2C=Nc2ccc(N(C)C)cc2)cc1 | 93 | 0 | 89 | 0 | 58* | -13
COc1ccc(OC)c(/C=C2\SC(N3CCCCC3)=NC2=O)c1 | / | / | 8 | / | 74* | -11
O=C(NC(=S)Nc1ccc2oc(-c3ccncc3)nc2c1)c1ccccc1F | 91 | 2 | -14 | 0 | -3 | -21
Cc1ccc(NC(=O)Nc2ccc3c(c2)OCO3)c(Br)c1 | / | / | 10 | / | 20 | -2
COc1cc(C(=O)Nc2ccccc2NC(=O)c2cc(OC)c(OC)c(OC)c2)cc(OC)c1OC | / | / | -69* | / | 2 | -19
Cc1ccc(C(=O)NCC(=O)OCC(=O)c2cc(C)n(Cc3ccco3)c2C)cc1 | 92 | 0 | 2 | 0 | -4 | 12
Cc1ccc(S(=O)(=O)N(C)c2ccc(OCC(=O)Nc3nc4ccccc4s3)cc2)cc1 | 99 | -1 | 1 | -1 | 21 | -2
O=Cc1c(-c2ccc(F)cc2)nc2ccccn12 | 90 | 0 | 4 | 0 | 70* | -20
COc1ccc(N(C(=O)CCl)C(C(=O)NCCc2ccccc2)c2cccs2)cc1 (stereo unspecified) | 47 | -2 | -93* | 0 | -2 | -2
Cc1ccccc1-c1nc(-c2ccc(NC(=O)c3cccs3)cc2)no1 | 97 | 0 | 16 | 0 | 57* | 21
S=C1NC2(CCS1)Oc1ccccc1C1CC(c3ccccc3)=NN12 (stereo unspecified) | / | 0 | -2 | / | / | 3
Cn1ccnc1SCC(=O)Nc1sccc1C#N | 103 | 1 | -2 | 0 | 51* | 11
S=c1[nH]nc(-c2cc(-c3ccccc3)n[nH]2)n1/N=C/c1ccc(Br)s1 | / | 1 | 2 | / | 18 | 7
Cc1ccccc1-c1cc(C(=O)NCc2ccc3c(c2)OCO3)n(CC2CC(c3cccnc3)=NO2)n1 (stereo unspecified) | / | / | / | / | 0 | /
Cn1c(SCC(=O)NCCc2ccc(S(N)(=O)=O)cc2)nc2ccccc2c1=O | 100 | 1 | 2 | 0 | 1 | 15
